# Measured values pooled from the literature.
# Protocols differ between the studies behind these lines.
# Sample: plasma
SMILES,system,conditions,AUC(0-inf) [ng·h/mL]
COCCOC(=O)C1=C(C)NC(C)=C(C(=O)OC(C)C)C1c1cccc([N+](=O)[O-])c1 (stereo not drawn),male Sprague-Dawley rat,"intravenous, 3 mg/kg",573
COc1ccc2c(Cc3ccccc3F)c3[n+](cc2c1OC)CCc1cc2c(cc1-3)OCO2.[Br-],rat,"intravenous, 5 mg/kg",125
COc1cc2c3c(n(CCCN4CCOCC4)c(=O)c2cc1OC)-c1cc2c(cc1C3=O)OCO2,male Fischer 344 rat,"intravenous, 12 mg/m², single dose",232
Cc1c(-c2ccccc2)cccc1N1C(=O)c2cc(CN[C@H](C(=O)O)C(C)O)c(OCc3cccc(C#N)c3)cc2C1=O (stereo partly drawn),Sprague-Dawley rat,"intravenous, 5 mg/kg",3260
CCOC(=O)[C@@]12C[C@@H]1[C@@H](n1ccc3c(NC)nc(C#Cc4ccc(Cl)s4)nc31)[C@H](O)[C@@H]2O,male Sprague-Dawley rat,"oral, 10 mg/kg",371
COc1ccc2c(Cc3ccccc3F)c3n(c(=O)c2c1OC)CCc1cc2c(cc1-3)OCO2,rat,"oral, 5 mg/kg",7960
O=C(Nc1cc(F)c(F)c(F)c1)c1ccc(F)c(S(=O)(=O)NCc2cccc(B(O)O)c2)c1,male Sprague-Dawley rat,"oral, 20 mg/kg",37.6
Oc1c(Br)cc(Cl)c2cccnc12,Sprague-Dawley rat,"intravenous, 2 mg/kg",1200
C#Cc1cccc(Nc2ncnc3cc(OCCOC)c(OCCOC)cc23)c1,male Sprague-Dawley rat,"oral, 12 mg/kg, single dose",9260
COc1nc(-c2cc(C)c(N[C@@H](C)c3cc(F)cc(F)c3)nn2)ccc1-n1cnc(C)c1,male Sprague-Dawley rat,"oral, 5 mg/kg, single dose",31900
Oc1cc(O)cc(-c2cc3ccc(O)cc3o2)c1,male rat,"intravenous, 5 mg/kg",932
CCc1cc(C(=O)NC)c2nccc(N3CCc4c(cc(Cn5ccnc5)cc4-c4cn(C)nc4C(F)(F)F)C3=O)c2c1,male Sprague-Dawley rat,"oral, 50 mg/kg, single dose",11100
CNC(=O)c1c(C)oc2cc(Oc3ncnc4cc(OC)c(OC)cc34)ccc12,Sprague-Dawley rat,"oral, 1 mg/kg, single dose",6270
CCc1cc(OC)c2nccc(N3CCc4c(cc(Cn5ccnc5)cc4-c4cn(C)nc4C(F)(F)F)C3=O)c2c1,male Sprague-Dawley rat,"oral, 50 mg/kg",10300
COc1ccc(C(C)=O)c(O)c1,male Sprague-Dawley rat,"oral, 100 mg/kg",38600
